Source: article PMC4635625 (Neuropharmacology, 2015)
Where a name gives a salt, the structure may show the parent alone. Read-outs that look alike come from different tables or passages of the source.

Columns and labels:
[1] = biological target: α6L9′Sβ2L9′SLFM/AAQA (α6β2‡) nAChR (Rattus norvegicus, UniProt P12390+P43143, L273S/L280S/L348M/R364A/R365A/R367A); test: cell-based; format: cell-based
[2] = biological target: α6β2‡ nAChR (Rattus norvegicus, UniProt P12390+P43143, L273S/L280S/L348M/R364A/R365A/R367A); format: cell-based
[3] = biological target: α6β2‡ nAChR, TrpB (α6:W149) = 5,7-F2Trp (Rattus norvegicus, UniProt P12390+P43143, L273S/L280S/L348M/R364A/R365A/R367A/W179X); test: TEVC dose-response, nonsense suppression, F2Trp at TrpB; format: cell-based
[4] = biological target: TrpB (α6:W149) in α6β2‡ nAChR (Rattus norvegicus, UniProt P12390+P43143, L273S/L280S/L348M/R364A/R365A/R367A); test: Fluorination plot; format: cell-based; details: for cation-π interaction with the indole side chain of TrpB: fluorination plot at TrpB in α6β2‡
Procedure, shortened: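 Rat α6β2‡ with UAG at TrpB, 10:1 α6:β2 mRNA, coinjected with photodeprotected fluoro-Trp–tRNA (25 ng mRNA per cell) into stage V–VI Xenopus oocytes; 24–48 h at 18 °C in ND96 pH 7.5. TEVC at −60 mV, 15 s agonist pulses in Ca2+-free ND96. EC50 from Hill fits of normalized averaged data. Log fold-shift in EC50 plotted against calculated cation–fluoro-Trp binding energy.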

[5] = biological target: α6β2‡ nAChR, TrpB (α6:W149) = 5-F1Trp (Rattus norvegicus, UniProt P12390+P43143, L273S/L280S/L348M/R364A/R365A/R367A/W179X); test: TEVC dose-response, nonsense suppression, 5-F1Trp at TrpB; format: cell-based
[6] = biological target: α6β2‡ nAChR, TrpB (α6:W149) = 5-Me-Trp (Rattus norvegicus, UniProt P12390+P43143, L273S/L280S/L348M/R364A/R365A/R367A/W179X); test: TEVC dose-response, nonsense suppression, MeTrp at TrpB; format: cell-based
[7] = biological target: α6β2‡ nAChR, TrpB (α6:W149) = 5,6,7-F3Trp (Rattus norvegicus, UniProt P12390+P43143, L273S/L280S/L348M/R364A/R365A/R367A/W179X); test: TEVC dose-response, nonsense suppression, F3Trp at TrpB; format: cell-based
[8] = system: α4β2 nAChR; details: ref Dougherty and Van Arnam, 2014; cited from earlier work
[9] = biological target: α6β2‡ nAChR, TrpB (α6:W149) = 5-Br-Trp (Rattus norvegicus, UniProt P12390+P43143, L273S/L280S/L348M/R364A/R365A/R367A/W179X); test: TEVC dose-response, nonsense suppression, BrTrp at TrpB; format: cell-based
[10] = biological target: α6β2‡ nAChR, TrpB (α6:W149) = Trp (Rattus norvegicus, UniProt P12390+P43143, L273S/L280S/L348M/R364A/R365A/R367A); test: TEVC dose-response, nonsense suppression series, Trp at TrpB; format: cell-based
[11] = biological target: α6β2‡ nAChR, TrpB (α6:W149) = 6-F1Trp (Rattus norvegicus, UniProt P12390+P43143, L273S/L280S/L348M/R364A/R365A/R367A/W179X); test: TEVC dose-response, nonsense suppression, 6-F1Trp at TrpB; format: cell-based; details: TrpB = 6-F1Trp; 10:1 α6β2‡
[12] = biological target: α6β2‡ nAChR, TrpB (α6:W149) = 4-F1Trp (Rattus norvegicus, UniProt P12390+P43143, L273S/L280S/L348M/R364A/R365A/R367A/W179X); test: TEVC dose-response, nonsense suppression, 4-F1Trp at TrpB; format: cell-based; details: TrpB = 4-F1Trp; 10:1 α6β2‡
[13] = system: muscle-type nAChR; details: ref Beene et al., 2002; cited from earlier work
[14] = biological target: α6β2‡ nAChR, TrpB (α6:W149) = 5-CNTrp (Rattus norvegicus, UniProt P12390+P43143, L273S/L280S/L348M/R364A/R365A/R367A/W179X); test: TEVC dose-response, nonsense suppression, CNTrp at TrpB; format: cell-based; details: 10:1 α6β2‡
[15] = agonist panel, α6-biased population, Hill coefficient
[16] = agonist panel, α6-biased population, range of maximum currents
[17] = agonist panel, α6-biased population, holding potential −60 mV
[18] = Table 4, fold-shift in EC50 relative to Trp

α6L9′Sβ2L9′SLFM/AAQA (α6β2‡) nAChR, sequence (P43143 31-493 L280S): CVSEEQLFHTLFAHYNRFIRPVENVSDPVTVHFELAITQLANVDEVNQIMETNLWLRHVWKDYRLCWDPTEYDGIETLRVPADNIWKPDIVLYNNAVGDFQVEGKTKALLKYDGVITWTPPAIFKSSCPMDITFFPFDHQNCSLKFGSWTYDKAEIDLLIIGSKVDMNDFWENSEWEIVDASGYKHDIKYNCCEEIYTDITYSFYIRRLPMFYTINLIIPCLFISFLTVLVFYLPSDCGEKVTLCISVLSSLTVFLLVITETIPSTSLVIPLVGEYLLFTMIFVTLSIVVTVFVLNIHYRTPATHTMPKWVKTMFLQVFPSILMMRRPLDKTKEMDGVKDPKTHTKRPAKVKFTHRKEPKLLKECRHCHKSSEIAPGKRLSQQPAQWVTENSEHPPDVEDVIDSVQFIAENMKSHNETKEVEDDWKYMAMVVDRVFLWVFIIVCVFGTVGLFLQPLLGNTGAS
α6L9′Sβ2L9′SLFM/AAQA (α6β2‡) nAChR, sequence (P12390 25-500 L273S/L348M/R364A/R365A/R367A): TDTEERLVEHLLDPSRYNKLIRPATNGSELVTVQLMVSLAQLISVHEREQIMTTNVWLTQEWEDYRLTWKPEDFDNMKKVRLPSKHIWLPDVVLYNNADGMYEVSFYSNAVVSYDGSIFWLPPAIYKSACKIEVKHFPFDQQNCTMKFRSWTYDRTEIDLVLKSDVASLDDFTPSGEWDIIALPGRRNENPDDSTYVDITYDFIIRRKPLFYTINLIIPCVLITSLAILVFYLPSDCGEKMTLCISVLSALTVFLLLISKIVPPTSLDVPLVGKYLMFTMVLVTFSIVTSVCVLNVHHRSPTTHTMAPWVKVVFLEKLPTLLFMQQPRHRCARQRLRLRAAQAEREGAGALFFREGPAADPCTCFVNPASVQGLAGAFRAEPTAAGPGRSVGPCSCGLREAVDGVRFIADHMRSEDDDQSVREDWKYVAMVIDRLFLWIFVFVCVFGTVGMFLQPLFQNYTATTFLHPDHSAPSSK
TrpB (α6:W149) in α6β2‡ nAChR, sequence (P43143 31-493 L280S): as the sequence (P43143 31-493 L280S) above
TrpB (α6:W149) in α6β2‡ nAChR, sequence (P12390 25-500 L273S/L348M/R364A/R365A/R367A): as the sequence (P12390 25-500 L273S/L348M/R364A/R365A/R367A) above
α6β2‡ nAChR, TrpB (α6:W149) = Trp, sequence (P43143 31-493 L280S): as the sequence (P43143 31-493 L280S) above
α6β2‡ nAChR, TrpB (α6:W149) = Trp, sequence (P12390 25-500 L273S/L348M/R364A/R365A/R367A): as the sequence (P12390 25-500 L273S/L348M/R364A/R365A/R367A) above
α6β2‡ nAChR, sequence (P43143 31-493 L280S): as the sequence (P43143 31-493 L280S) above
α6β2‡ nAChR, sequence (P12390 25-500 L273S/L348M/R364A/R365A/R367A): as the sequence (P12390 25-500 L273S/L348M/R364A/R365A/R367A) above

SMILES: c1cnc2cc3c(cc2n1)[C@@H]1CNC[C@H]3C1 [Var, varenicline]
- EC50 ([1]; EC50, agonist panel, α6-biased population, holding potential −60 mV): 31 ± 3 nM
- potency (EC50) relative to ACh ([1]; agonist panel at α6β2‡, in words): slightly more potent
- nH [1, 15]: 1.08 ± 0.08
- Imax [1, 16]: 0.51–12.1 µA

SMILES: O=c1cccc2n1C[C@@H]1CNC[C@H]2C1 [Cyt, cytisine]
- Imax [1]: 0.57–31.9 µA
- nH [1]: 1.31 ± 0.05
- potency (EC50) relative to ACh [1]: slightly more potent
- EC50 ([1]; EC50): 27 ± 1 nM
- Eff [2]: 0.28 ± 0.01

SMILES: Clc1ccc(C2CC3CCC2N3)cn1 (racemic) [Epi, (±)-epibatidine]
- nH [1, 15]: 1.9 ± 0.2
- Imax [1, 16]: 0.47–2.81 µA

SMILES: C[N+](C)(C)CCOC(N)=O.[Cl-] [CCh, carbamylcholine chloride]
- EC50 [1, 17]: 1360 ± 50 nM
- nH [1, 15]: 1.12 ± 0.04
- Imax [1, 16]: 3.63–52.5 µA

SMILES: CN1CCC[C@H]1c1cccnc1 [Nic, (−)-nicotine tartrate]
- Imax ([3]; Table 4): 0.32–2.13 µA
- nH ([3]; Table 4): 1.30 ± 0.06
- Imax [1]: 9.48–54.4 µA
- nH [1]: 1.38 ± 0.05
- cation-π interaction with the indole side chain of TrpB [4]: do not make cation-π interactions
- Imax ([5]; Table 4, TrpB = F1Trp): 0.07–2.06 µA
- nH ([5]; Table 4, TrpB = F1Trp): 1.39 ± 0.06
- Eff [2]: 0.49 ± 0.03
- Imax ([6]; Table 4): 0.31–3.95 µA
- nH ([6]; Table 4): 1.36 ± 0.05
- Imax ([7]; Table 4): 0.05–1.05 µA
- nH ([7]; Table 4): 1.28 ± 0.03
- cation-π interaction to TrpB [8]: strong cation-π interaction
- Imax ([9]; Table 4): 0.08–5.65 µA
- nH ([9]; Table 4): 1.42 ± 0.04
- Imax ([10]; Table 4): 0.09–5.8 µA
- nH ([10]; Table 4): 1.43 ± 0.06

SMILES: C1=C(/c2cncnc2)CCCNCC/1 [TC299]
- EC50 ([3]; Table 4): 138 ± 6 nM
- Imax ([3]; Table 4): 0.06–1.87 µA
- nH ([3]; Table 4): 0.98 ± 0.04
- Fold [3, 18]: 1.48
- EC50 [1, 17]: 71 ± 3 nM
- nH [1, 15]: 0.99 ± 0.04
- Imax [1, 16]: 1.73–21.9 µA
- EC50 ([5]; Table 4, TrpB = F1Trp): 220 ± 10 nM
- Imax ([5]; Table 4, TrpB = F1Trp): 0.27–3.49 µA
- nH ([5]; Table 4, TrpB = F1Trp): 1.01 ± 0.04
- Fold ([5]; Table 4, fold-shift in EC50 relative to Trp, TrpB = F1Trp): 2.37
- EC50 ([6]; Table 4): 73 ± 4 nM
- Imax ([6]; Table 4): 0.15–2.35 µA
- nH ([6]; Table 4): 0.92 ± 0.03
- Fold [6, 18]: 0.78
- EC50 ([7]; Table 4): 630 ± 30 nM
- Imax ([7]; Table 4): 0.05–0.28 µA
- nH ([7]; Table 4): 0.90 ± 0.03
- Fold [7, 18]: 6.77
- EC50 ([9]; Table 4): 250 ± 8 nM
- Imax ([9]; Table 4): 0.1–7.71 µA
- nH ([9]; Table 4): 1.01 ± 0.03
- Fold [9, 18]: 2.69
- EC50 ([10]; Table 4): 93 ± 4 nM
- Imax ([10]; Table 4): 0.33–3.78 µA
- nH ([10]; Table 4): 1.09 ± 0.04
- Fold [10, 18]: 1

SMILES: C[N+](C)(C)CCO [Ch, choline chloride]
- Imax [1]: 2.08–15.4 µA
- nH [1]: 1.32 ± 0.05
- EC50 ([1]; EC50): 159000 ± 7000 nM
- Eff [2]: 0.33 ± 0.02

SMILES: CC(=O)OCC[N+](C)(C)C [ACh, Acetylcholine chloride]
- Imax ([3]; 10:1 α6β2‡): 0.76–9.33 uA
- nH ([3]; 10:1 α6β2‡): 1.43 ± 0.02
- nH [1, 15]: 1.36 ± 0.03
- Imax [1, 16]: 0.28–14.9 µA
- nH ([1]; α6:β2 mRNA ratio 1:1, Hill coefficient): 1.15 ± 0.06
- Imax ([1]; α6:β2 mRNA ratio 1:1, range of maximum currents): 4.42–14.2
- nH ([1]; α6:β2 mRNA ratio 1:2, Hill coefficient): 1.23 ± 0.05
- Imax ([1]; α6:β2 mRNA ratio 1:2, range of maximum currents): 3.06–31.7
- nH ([1]; α6:β2 mRNA ratio 1:5, Hill coefficient): 0.95 ± 0.04
- Imax ([1]; α6:β2 mRNA ratio 1:5, range of maximum currents): 0.70–8.21
- nH ([1]; α6:β2 mRNA ratio 1:10, Hill coefficient): 0.83 ± 0.02
- Imax ([1]; α6:β2 mRNA ratio 1:10, range of maximum currents): 1.01–4.67
- nH ([1]; α6:β2 mRNA ratio 1:20, Hill coefficient): 0.86 ± 0.03
- Imax ([1]; α6:β2 mRNA ratio 1:20, range of maximum currents): 1.01–10.9
- nH ([1]; α6:β2 mRNA ratio 2:1, Hill coefficient): 1.14 ± 0.03
- Imax ([1]; α6:β2 mRNA ratio 2:1, range of maximum currents): 0.94–79.5
- nH ([1]; α6:β2 mRNA ratio 5:1, Hill coefficient): 1.17 ± 0.04
- Imax ([1]; α6:β2 mRNA ratio 5:1, range of maximum currents): 0.70–79.9
- nH ([1]; α6:β2 mRNA ratio 10:1, Hill coefficient): 1.17 ± 0.04
- Imax ([1]; α6:β2 mRNA ratio 10:1, range of maximum currents): 4.85–70.7
- nH ([1]; α6:β2 mRNA ratio 20:1, Hill coefficient): 1.64 ± 0.05
- Imax ([1]; α6:β2 mRNA ratio 20:1, range of maximum currents): 0.25–1.44
- nH ([1]; α6:β2 mRNA ratio 50:1, Hill coefficient): 1.17 ± 0.03
- Imax ([1]; α6:β2 mRNA ratio 50:1, range of maximum currents): 8.25–57.3
- currents in response to acetylcholine ([1]; α6L9′Sβ2L9′SLFM/AAQA in oocytes): greater than 1 µA
- slope of linear trend of fluorination plot ([4]; 10:1 α6β2‡, trend excludes 5-CNTrp and 4-F1Trp): −0.10
- cation-π interaction with the indole side chain of TrpB [4]: strong cation-π interaction
- Imax [11]: 0.18–4.28 uA
- nH [11]: 1.30 ± 0.04
- nH ([5]; TrpB = 5-F1Trp, 10:1 α6β2‡): 1.37 ± 0.03
- Imax [12]: 0.71–6.92 uA
- Imax ([6]; 10:1 α6β2‡): 0.19–19.4 uA
- nH ([6]; 10:1 α6β2‡): 1.18 ± 0.02
- Imax ([7]; 10:1 α6β2‡): 0.09–1.94 uA
- nH ([7]; 10:1 α6β2‡): 1.04 ± 0.03
- cation-π interaction to TrpB [8]: strong cation-π interaction
- cation-π interaction [13]: does
- Imax ([9]; 10:1 α6β2‡): 0.22–15.1 uA
- nH ([9]; 10:1 α6β2‡): 1.32 ± 0.04
- Imax ([10]; 10:1 α6β2‡): 0.28–14.9 uA
- nH ([10]; 10:1 α6β2‡): 1.36 ± 0.03
- Imax [14]: 0.31–13.3 uA
